Measured values reported in ChEMBL document CHEMBL1221374, “Synthesis, proapoptotic screening, and structure-activity relationships of novel aza-lupane triterpenoids” (Bioorg Med Chem Lett, 2010).
pIC50: −log10 of the molar value.

Columns and labels:
SK-MEL-2 = assay: Cytotoxicity against human SK-MEL-2 cells after 72 hrs by MTS assay; assay type: functional, cell-based; settings: SK-MEL-2, 72 h
How it was run: (§1)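 Cells (1 × 10^4/well) seeded the evening before. Compounds were taken from 10 mM DMSO stock into growth medium and tested at 2, 10, 25, 50 and 75 µM, four wells each, with DMSO-matched controls. Exposure was 72 h, then MTS reagent for 1.5-4 h at 37 °C, and formazan A490 was read against DMSO-treated cells. IC50 is the mean of four wells from one experiment, or of three experiments where stated.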

Daoy = assay: Cytotoxicity against human DaOY cells after 72 hrs by MTS assay; assay type: functional, cell-based; how it was run: as §1
HT-29 = assay: Cytotoxicity against human HT-29 cells after 72 hrs by MTS assay; assay type: functional, cell-based; settings: HT-29, 72 h; how it was run: as §1
[1] = Cytotoxicity against human LN229 cells after 72 hrs by MTS assay; assay type: functional, cell-based; settings: LN-229, 72 h; how it was run: as §1
MCF7 = assay: Cytotoxicity against human MCF7 cells after 72 hrs by MTS assay; assay type: functional, cell-based; settings: MCF7, 72 h; how it was run: as §1
A-375 = assay: Cytotoxicity against human A375 cells after 72 hrs by MTS assay; assay type: functional, cell-based; settings: A-375, 72 h; how it was run: as §1
OVCAR-3 [2] = assay: Cytotoxicity against human OVCAR-3 cells after 120 hrs by MTS assay; settings: OVCAR-3, 120 h
OVCAR-3 [3] = assay: Cytotoxicity against human OVCAR-3 cells after 72 hrs by MTS assay; assay type: functional, cell-based; settings: OVCAR-3, 72 h
SK-MEL-2 (Homo sapiens) [4] = assay: Induction of apoptosis in human SK-MEL-2 cells assessed as apoptotic cells at 7.5 uM after 16 hrs by annexin assay
SK-MEL-2 (Homo sapiens) [5] = assay: Induction of apoptosis in human SK-MEL-2 cells assessed as necrotic cells at 7.5 uM after 16 hrs by annexin assay

Row | Compound | pIC50 (SK-MEL-2) | pIC50 (Daoy) | pIC50 (HT-29) | pIC50 [1] | pIC50 (MCF7) | pIC50 (A-375) | pIC50 (OVCAR-3 [2]) | pIC50 (OVCAR-3 [3]) | Activity (SK-MEL-2 (Homo sapiens) [4]) [%] | Activity (SK-MEL-2 (Homo sapiens) [5]) [%]
1 | C=C(CNCCc1ccc(O)cc1)[C@@H]1CC[C@]2(CO)CC[C@]3(C)[C@H](CC[C@@H]4[C@@]5(C)CC[C@H](O)C(C)(C)[C@@H]5CC[C@]43C)[C@@H]12 | 4.80 | 4.80 |  |  |  |  |  |  |  | 
2 | C=C(CNCCO)[C@@H]1CC[C@]2(CO)CC[C@]3(C)[C@H](CC[C@@H]4[C@@]5(C)CCC(NCCc6ccc(O)c(O)c6)C(C)(C)[C@@H]5CC[C@]43C)[C@@H]12 (stereo not given in full) | 5.30 | 5.30 | 5.40 | 4.49 | 5.40 | 5.15 |  |  |  | 
3 | C=C(CO)[C@@H]1CC[C@]2(CO)CC[C@]3(C)[C@H](CC[C@@H]4[C@@]5(C)CC[C@H](N)C(C)(C)[C@@H]5CC[C@]43C)[C@@H]12 | 4.47 | 4.51 | 4.77 | 4.77 | 4.82 | 5.22 | 4.85 |  |  | 
4 | C=C(C)[C@@H]1CC[C@]2(C(=O)O)CC[C@]3(C)[C@H](CC[C@@H]4[C@@]5(C)CCC(N)C(C)(C)[C@@H]5CC[C@]43C)[C@@H]12 (stereo not given in full) | 5.10 | 5.15 |  |  |  |  | 4.85 |  |  | 
5 | C=C(C)[C@@H]1CC[C@]2(C(=O)O)CC[C@]3(C)[C@H](CC[C@@H]4[C@@]5(C)CCC(NCCc6ccc(O)c(O)c6)C(C)(C)[C@@H]5CC[C@]43C)[C@@H]12 (stereo not given in full) | 4.72 | 4.52 | 4.19 | 4.54 | 4.43 |  |  | 4.66 |  | 
6 | C=C(CNCCc1ccc(O)cc1)[C@@H]1CC[C@]2(CO)CC[C@]3(C)[C@H](CC[C@@H]4[C@@]5(C)CCC(=O)C(C)(C)[C@@H]5CC[C@]43C)[C@@H]12 | 4.80 | 4.77 | 5.40 | 5.10 | 5.22 | 5.22 |  |  |  | 
7 | C=C(C)[C@@H]1CC[C@]2(CO)CC[C@]3(C)[C@H](CC[C@@H]4[C@@]5(C)CCC(NCCOC)C(C)(C)[C@@H]5CC[C@]43C)[C@@H]12 (stereo not given in full) | 5.15 | 5.10 | 4.72 |  | 5.10 | 5.15 | 4.66 |  |  | 
8 | C=C(CNCCO)[C@@H]1CC[C@]2(CO)CC[C@]3(C)[C@H](CC[C@@H]4[C@@]5(C)CCC(NCCO)C(C)(C)[C@@H]5CC[C@]43C)[C@@H]12 (stereo not given in full) | 5.15 | 4.89 | 5.70 | 4.80 | 5.22 | 5.22 |  |  |  | 
9 | C=C(C)[C@@H]1CC[C@]2(C(=O)O)CC[C@]3(C)[C@H](CC[C@@H]4[C@@]5(C)CCC(NCCO)C(C)(C)[C@@H]5CC[C@]43C)[C@@H]12 (stereo not given in full) | 4.44 | > 5.70 | 4.80 |  | 4.46 | 4.85 |  | 4.55 |  | 
10 | C=C(CNCCO)[C@@H]1CC[C@]2(CO)CC[C@]3(C)[C@H](CC[C@@H]4[C@@]5(C)CCC(=O)C(C)(C)[C@@H]5CC[C@]43C)[C@@H]12 | 4.35 | 4.33 | 4.35 | 4.80 | 4.33 | 5.00 |  | 4.17 |  | 
11 | C=C(C)[C@@H]1CC[C@]2(CO)CC[C@]3(C)[C@H](CC[C@@H]4[C@@]5(C)CCC(N)C(C)(C)[C@@H]5CC[C@]43C)[C@@H]12 (stereo not given in full) | 5.05 | 4.72 | 5.70 | > 5.70 | 5.30 | 5.70 |  | 5.30 |  | 
12 | C=C(CO)[C@@H]1CC[C@]2(CO)CC[C@]3(C)[C@H](CC[C@@H]4[C@@]5(C)CC[C@H](NCCc6ccc(O)c(O)c6)C(C)(C)[C@@H]5CC[C@]43C)[C@@H]12 | 4.62 | 4.47 | 4.43 | 4.77 | 4.51 | 5.22 |  | 4.74 |  | 
13 | C=C(CNCCO)[C@@H]1CC[C@]2(CO)CC[C@]3(C)[C@H](CC[C@@H]4[C@@]5(C)CCC(NCc6ccc7c(c6)OCO7)C(C)(C)[C@@H]5CC[C@]43C)[C@@H]12 (stereo not given in full) | 5.40 | 4.89 | 5.30 | 4.49 | 4.89 | 5.30 | 4.19 |  |  | 
14 | C=C(C)[C@@H]1CC[C@]2(C(=O)O)CC[C@]3(C)[C@H](CC[C@@H]4[C@@]5(C)CCC(NCCc6ccc(O)cc6)C(C)(C)[C@@H]5CC[C@]43C)[C@@H]12 (stereo not given in full) | 5.22 | 5.22 | 5.40 | 5.30 | 5.22 | 5.30 |  | 5.22 |  | 
15 | C=C(C)[C@@H]1CC[C@]2(CO)CC[C@]3(C)[C@H](CC[C@@H]4[C@@]5(C)CCC(NCCc6ccc(O)cc6)C(C)(C)[C@@H]5CC[C@]43C)[C@@H]12 (stereo not given in full) | 5.70 | > 5.70 | 5.70 | 5.10 | 5.30 | 5.40 | 5.30 |  |  | 
16 | C=C(CNCCO)[C@@H]1CC[C@]2(CO)CC[C@]3(C)[C@H](CC[C@@H]4[C@@]5(C)CC[C@H](O)C(C)(C)[C@@H]5CC[C@]43C)[C@@H]12 | 4.82 | 4.46 |  |  |  |  |  |  |  | 
17 | C=C(CNCCO)[C@@H]1CC[C@]2(CO)CC[C@]3(C)[C@H](CC[C@@H]4[C@@]5(C)CCC(N)C(C)(C)[C@@H]5CC[C@]43C)[C@@H]12 (stereo not given in full) | 5.22 | 5.30 | > 5.70 | 4.92 | 5.70 | 5.30 |  |  | > 60 | < 15
18 | C=C(CO)[C@@H]1CC[C@]2(CO)CC[C@]3(C)[C@H](CC[C@@H]4[C@@]5(C)CC[C@H](NCCO)C(C)(C)[C@@H]5CC[C@]43C)[C@@H]12 | 4.47 | 4.54 | 4.19 | 4.43 | 4.39 | 4.80 |  | 4.41 |  | 
19 | C=C(C)[C@@H]1CC[C@]2(CO)CC[C@]3(C)[C@H](CC[C@@H]4[C@@]5(C)CCC(NCCc6ccc(O)c(O)c6)C(C)(C)[C@@H]5CC[C@]43C)[C@@H]12 (stereo not given in full) | 4.77 | 5.00 | 5.22 | 5.05 | 4.77 | 5.22 | 5.40 |  |  | 
20 | C=C(CO)[C@@H]1CC[C@]2(CO)CC[C@]3(C)[C@H](CC[C@@H]4[C@@]5(C)CC[C@H](NCc6ccc7c(c6)OCO7)C(C)(C)[C@@H]5CC[C@]43C)[C@@H]12 | 4.77 | 4.80 | < 4.12 | 4.14 | 4.12 | < 4.12 | 4.70 |  |  | 
21 | C=C(CO)[C@@H]1CC[C@]2(CO)CC[C@]3(C)[C@H](CC[C@@H]4[C@@]5(C)CC[C@H](NCCOC)C(C)(C)[C@@H]5CC[C@]43C)[C@@H]12 | 4.42 | 4.47 | 4.33 | 4.42 | 4.40 | 4.74 | 4.40 |  |  | 
22 | C=C(C)[C@@H]1CC[C@]2(C(=O)O)CC[C@]3(C)[C@H](CC[C@@H]4[C@@]5(C)CCC(NCc6ccc7c(c6)OCO7)C(C)(C)[C@@H]5CC[C@]43C)[C@@H]12 (stereo not given in full) | 4.54 | 4.42 | < 4.12 | < 4.12 | < 4.12 | < 4.12 |  | < 4.12 |  | 
23 | C=C(CNCCc1ccc(O)cc1)[C@@H]1CC[C@]2(CO)CC[C@]3(C)[C@H](CC[C@@H]4[C@@]5(C)CCC(NCCO)C(C)(C)[C@@H]5CC[C@]43C)[C@@H]12 (stereo not given in full) | 5.22 | 5.70 | 5.30 | 5.22 | 5.30 | 5.30 |  |  | > 60 | < 15
24 | C=C(CNCCO)[C@@H]1CC[C@]2(CO)CC[C@]3(C)[C@H](CC[C@@H]4[C@@]5(C)CCC(NCCOC)C(C)(C)[C@@H]5CC[C@]43C)[C@@H]12 (stereo not given in full) | 5.10 | 5.30 | 5.70 | 4.55 | 4.96 | 5.40 |  |  |  | 
25 | C=C(C)[C@@H]1CC[C@]2(C(=O)O)CC[C@]3(C)[C@H](CC[C@@H]4[C@@]5(C)CC[C@H](O)C(C)(C)[C@@H]5CC[C@]43C)[C@@H]12 [BETULINIC ACID] | 5.15 | 4.96 | 4.51 | 4.54 | 4.52 | 4.66 | 4.40 |  |  | 
26 | C=C(C)[C@@H]1CC[C@]2(CO)CC[C@]3(C)[C@H](CC[C@@H]4[C@@]5(C)CCC(NCCO)C(C)(C)[C@@H]5CC[C@]43C)[C@@H]12 (stereo not given in full) | > 5.70 | 5.22 | 5.70 | 5.40 | 5.30 | 5.70 |  | 5.30 |  | 
27 | C=C(CO)[C@@H]1CC[C@]2(CO)CC[C@]3(C)[C@H](CC[C@@H]4[C@@]5(C)CC[C@H](NCCc6ccc(O)cc6)C(C)(C)[C@@H]5CC[C@]43C)[C@@H]12 | 4.42 | 4.49 | 4.68 | 4.77 | 4.77 | 5.22 | 4.64 |  |  | 
